The subject of assay [1] is U937 cells. The assay is described as follows: Cell growth assay. The assay is classed as cell-based, human. The settings on record: for IC50: Homo sapiens, U-937, read-out: IC50p (50% inhibition of cell proliferation). In a few lines: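 U937 cells seeded at 5×10^4 cells/ml in RPMI 1640 with 10% FBS and 2 mM glutamine, then grown with graded test compound levels at 37 °C, 5% CO2. Hemocytometer counts on days 3–5, trypan blue viability. IC50p taken from a day-3 inhibition-versus-concentration plot. Efflux arm: MRP inhibitor at 10 μM added with test compound (145 or 13 μM final), counted day 4, two quadruplicate experiments, paired t-test.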

For the next assay, the system named is K562 cells. Description: Cell growth assay. The class given is cell-based, human. Conditions: for IC50: Homo sapiens, K562, read-out: IC50p (50% inhibition of cell proliferation); for % of inhibition of cell proliferation: 4th day.
A further assay has as its target leucine aminopeptidase. Conditions: cited from earlier work.
Assay [2] relates to U937 cells. Conditions: cited from earlier work.

Read-outs that look alike come from different tables or passages of the source.

With `CCCCC[C@H](CC(=O)NO)C(=O)N[C@H](C(=O)N1CCC[C@H]1CO)C(C)C` [Actinonin], the figures for the IC50 with U937 cells [1] and in the assay with K562 cells were 11 µM and 19 µM, respectively. Further, in the assay on K562 cells (K562, 580 μM bestatin or 26 μM actinonin + verapamil (30 μM)), the “% of inhibition of cell proliferation” value worked out at 78.0±6.6%.
Usually Ki stands for the dissociation constant of the complex between target and ligand, obtained from inhibition or displacement. On to `CC(C)C[C@H](NC(=O)[C@@H](O)[C@H](N)Cc1ccccc1)C(=O)O` [Bestatin], for which the Ki at leucine aminopeptidase is 0.02 µM. Also, the IC50 with U937 cells [1] is 108 µM; in the assay on U937 cells [2] (read-out: IC50p, ref 3), 58 µM; in the assay on U937 cells [2] (read-out: IC50p, ref 6, 12) it was around 150 µM; in the assay on U937 cells [2] (read-out: IC50p, ref 11) it was 8 µM; with K562 cells, 466 µM. In addition, the “% of inhibition of cell proliferation” value worked out at 87.4±4.1% in the assay with U937 cells [1] (U937, 145 μM bestatin or 13 μM actinonin + MK-571 (10 μM), 4th day); 66.0±3.7% in the assay on K562 cells (K562, 580 μM bestatin or 26 μM actinonin + MK-571 (10 μM)); 73.6±3.4% in the assay with K562 cells (K562, 580 μM bestatin or 26 μM actinonin + MK-571 (30 μM)). The “change of IC50p with time of incubation” value in the assay on K562 cells (K562, 3rd, 4th and 5th days, Fig. 1) is “increased significantly”.
`COc1ccc(CCN(C)CCCC(C#N)(c2ccc(OC)c(OC)c2)C(C)C)cc1OC` (centres unmarked) [Verapamil, verapamil]: in the assay with U937 cells [1] (U937, 10 μM), the “antiproliferative effect on U937 cells” value is on record as “exhibits an antiproliferative effect”.

The values above are taken from publication PMC7127609 (Cancer Letters, 2002).
